A short description of data set [1]: folding enthalpy; higher = less favourable; fluorescence melt of hairpins on a sequencing array, two-state fit. The settings on record: sodium 0.088 M. An outline of the steps: (§1)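 Melting temperature and folding enthalpy were obtained by bootstrapped two-state fitting. Fits used Cy3 fluorescence of library hairpins with annealed Cy3 and quencher oligos on a sequenced MiSeq flow cell, imaged in 50 mM Na-HEPES pH 8.0, 25 mM NaCl in 2.5 °C steps up to 60 °C and normalised to pre-quench Cy3 and control constructs. Four replicates were combined by inverse-variance weighting, and fitted temperatures were raised by 9.35 °C to match UV melts.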

Data set [2] is described as follows: melting temperature; fluorescence melt of hairpins on a sequencing array, two-state fit, raised by 9.35 °C to match UV melts. Particulars: sodium 0.088 M. The method, boiled down: as §1

As to GGACCCCCGAAAGGGTCC (((..(((....)))))), the folding enthalpy in data set [1] was -34.8 kcal/mol. For the same sequence, the Tm in data set [2] was 62.1 °C.

Regarding GACTAAGAAATTAGTC ((((((....)))))), the folding enthalpy in data set [1] was -24.9 kcal/mol. Further, the Tm in data set [2] came to 40.5 °C.

Take GGCAACGAAAGTTACGCC ((((((....)))..))): in data set [1], the folding enthalpy is -24.2 kcal/mol. In data set [2], the Tm was determined as 44.4 °C.

As for CGAGCTCGGAAACGATCG (((..(((....)))))), the folding enthalpy in data set [1] was -6.9 kcal/mol. For the same sequence, the Tm in data set [2] was 27.9 °C.

Consider GATCAAATGATTGATC ((((((....)))))), for which the folding enthalpy in data set [1] is -26.2 kcal/mol. Also, in data set [2], the Tm is 35.8 °C.

Regarding GCCACAGGAAACTATGGC ((((.((....)).)))), in data set [1], the folding enthalpy was -31.8 kcal/mol. Further, the Tm in data set [2] came to 39.3 °C.

Consider GCGAAGCGAAAGCTCCGC (((.(((....))).))), for which, in data set [1], the folding enthalpy is -36.7 kcal/mol. In addition, the Tm in data set [2] was found to be 50.9 °C.

As for GATCGGGATCCGATC ((((((...)))))), the folding enthalpy in data set [1] is -39.3 kcal/mol. Besides, the Tm in data set [2] was 55.6 °C.

Take GGATTAGGAAACTGATCC ((((.((....)).)))): the folding enthalpy in data set [1] is -33.7 kcal/mol. In addition, the Tm in data set [2] is 41.8 °C.

As for GCTGGAGGAAACTCTGGC ((..(((....)))..)), the folding enthalpy in data set [1] was -28 kcal/mol. In data set [2], the Tm is 41.6 °C.

In the case of GCTGACGGAAACATCAGC (((((.(....).))))), the folding enthalpy in data set [1] is -35.1 kcal/mol. Also, the Tm in data set [2] came out at 44.3 °C.

For the sequence GCGAGCGAAAGCTAACGC ((((((....)))..))), in data set [1], the folding enthalpy was -22.7 kcal/mol. In addition, in data set [2], the Tm came to 52.6 °C.

With GTCTTACGAAAGTAGAC (((.(((....)))))), the folding enthalpy in data set [1] was -23.8 kcal/mol. Moreover, the Tm in data set [2] stood at 43.4 °C.

As to GATCCCTGGGGGGATC ((((((....)))))), in data set [1], the folding enthalpy is -37.2 kcal/mol. Moreover, the Tm in data set [2] turned out to be 63.9 °C.

Regarding GGCCCGGCGAAAGCCGCC (((..(((....)))))), the folding enthalpy in data set [1] is -7.68 kcal/mol. Moreover, the Tm in data set [2] was 37 °C.

With CGCGGAACTGTCCGCG ((((((....)))))), the folding enthalpy in data set [1] was -45.6 kcal/mol. For the same sequence, the Tm in data set [2] turned out to be 64.8 °C.

Take GGCTGTGGAAACACGGTC (.(.(((....))).).): the folding enthalpy in data set [1] was -28.1 kcal/mol. In data set [2], the Tm was 44.4 °C.

On to GCAATTGGAAACAATTGC (((((((....))))))), for which the folding enthalpy in data set [1] was -43.9 kcal/mol. In addition, the Tm in data set [2] is 58.9 °C.

In the case of GGTCCGGGAAACCGAACC (((.(((....))).))), the folding enthalpy in data set [1] was -29.1 kcal/mol. Besides, in data set [2], the Tm came to 46.8 °C.

Consider GCAAGGCGAAAGCAGTGC (((..((....))..))), for which the folding enthalpy in data set [1] is -16.8 kcal/mol. Moreover, the Tm in data set [2] came to 50.9 °C.

Regarding GGCTCCGAAAGGATAGCC ((((((....)))..))), the folding enthalpy in data set [1] was -39.5 kcal/mol. Moreover, the Tm in data set [2] was 52.4 °C.

Regarding GGGAACCGAAAGGTCCCC (((.(((....))).))), in data set [1], the folding enthalpy was -25.4 kcal/mol. Moreover, the Tm in data set [2] came to 58.1 °C.

On to GCAAAGCGAAAGCCTAGC ((.(.((....)).).)), for which the folding enthalpy in data set [1] was -7.83 kcal/mol. Besides, the Tm in data set [2] came out at 30.2 °C.

For GAGGGGGCGAAAGCCCTC (((..(((....)))))), the folding enthalpy in data set [1] was -7.85 kcal/mol. In addition, the Tm in data set [2] is 40.6 °C.

With GATCCTTTCTAGGATC ((((((....)))))), the folding enthalpy in data set [1] was -40.5 kcal/mol. Also, in data set [2], the Tm worked out at 53.7 °C.

As to GTGTGTGGAAACACGTAC ((..(((....)))..)), the folding enthalpy in data set [1] was -11.8 kcal/mol. In addition, the Tm in data set [2] worked out at 38.7 °C.

Take GATCCTAAGGAGGATC ((((((....)))))): the folding enthalpy in data set [1] is -25.2 kcal/mol. In data set [2], the Tm was 49.3 °C.

Regarding GCCAGGGGAAACTCTGGC (((((.(....).))))), the folding enthalpy in data set [1] is -40.9 kcal/mol. Besides, the Tm in data set [2] was determined as 56.1 °C.

For the sequence GGGATGCCGAAAGGCCCC (((..(((....)))))), the folding enthalpy in data set [1] was -15.6 kcal/mol. The Tm in data set [2] turned out to be 46.6 °C.

Regarding GGCACTCCGAAAGGAGCC (((..(((....)))))), the folding enthalpy in data set [1] is -9.55 kcal/mol. Besides, in data set [2], the Tm is 35.2 °C.

Regarding GCGTTAGGAAACCAACGC (((((.(....).))))), in data set [1], the folding enthalpy is -44.9 kcal/mol. Besides, the Tm in data set [2] worked out at 49.8 °C.

Consider GTCGGATCGAAAGATGAC (((..(((....)))))), for which the folding enthalpy in data set [1] is -16.7 kcal/mol. The Tm in data set [2] stood at 31.7 °C.

For GCAGGGCGAAAGCAGTGC (((..((....))..))), the folding enthalpy in data set [1] is -18.3 kcal/mol. Also, the Tm in data set [2] came to 56.7 °C.

GCTCTTGGAAACAAGAAC (.(((((....))))).): the folding enthalpy in data set [1] is -16.3 kcal/mol. For the same sequence, the Tm in data set [2] amounted to 31.4 °C.

As for GCTGTCGGAAACGATGGC ((..(((....)))..)), the folding enthalpy in data set [1] was -33.5 kcal/mol. In data set [2], the Tm stood at 47.8 °C.

Take GACTAGGGAAACCCAGTC ((((.((....)).)))): the folding enthalpy in data set [1] is -30.1 kcal/mol. Further, in data set [2], the Tm is 40.2 °C.

GATCGTGATAACGATC ((((((....)))))): the folding enthalpy in data set [1] is -40.2 kcal/mol. Also, the Tm in data set [2] was determined as 63.6 °C.

(Values after the array DNA melting data of Ke et al. (doi:10.1101/2024.01.08.574731).)
